ChEMBL document CHEMBL3797162, “Synthesis and inhibitory evaluation of 3-linked imipramines for the exploration of the S2 site of the human serotonin transporter” (Bioorg Med Chem, 2016)

Legend:
Type in all cases: cell-based
[1] = target: Sodium-dependent serotonin transporter (Homo sapiens, UniProt P31645); assay: Inhibition of wild-type human SERT expressed in HEK293 MSR cells assessed as [3H]-5-HT uptake preincubated for 30 mins followed addition of [3H]-5HT and compound for 10 mins by micro-scintillation counter
Chain of Sodium-dependent serotonin transporter (Homo sapiens, UniProt P31645) (P31645 whole entry): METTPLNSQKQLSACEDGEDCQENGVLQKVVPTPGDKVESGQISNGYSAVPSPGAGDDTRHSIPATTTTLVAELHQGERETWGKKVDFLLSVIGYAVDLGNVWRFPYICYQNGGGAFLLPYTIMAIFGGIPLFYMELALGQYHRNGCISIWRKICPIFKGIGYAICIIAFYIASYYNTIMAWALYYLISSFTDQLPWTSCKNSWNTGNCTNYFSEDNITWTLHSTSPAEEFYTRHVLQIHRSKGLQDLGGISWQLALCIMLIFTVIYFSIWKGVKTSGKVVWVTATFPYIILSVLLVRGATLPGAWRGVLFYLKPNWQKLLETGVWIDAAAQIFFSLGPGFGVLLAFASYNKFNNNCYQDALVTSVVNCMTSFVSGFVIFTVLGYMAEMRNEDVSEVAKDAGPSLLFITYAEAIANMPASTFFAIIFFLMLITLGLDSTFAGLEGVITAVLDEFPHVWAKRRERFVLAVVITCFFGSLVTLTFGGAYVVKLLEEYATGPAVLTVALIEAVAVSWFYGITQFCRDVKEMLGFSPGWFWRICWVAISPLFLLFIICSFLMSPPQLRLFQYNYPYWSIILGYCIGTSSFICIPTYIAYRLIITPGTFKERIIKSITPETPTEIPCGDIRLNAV
How it was run: (§1)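 Cells were transiently transfected (Lipofectamine 2000, 0.2 µg DNA per cm²) and used after 48–60 h. Cells were washed in PBS with Ca/Mg (pH 7.4) and preincubated 30 min with a dilution series. 50–100 nM [3H]5-HT plus inhibitor was then added for 10 min at room temperature.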

[2] = target: Sodium-dependent serotonin transporter (Homo sapiens, UniProt P31645, W103A); assay: Inhibition of human SERT W103A mutant expressed in HEK293 MSR cells assessed as [3H]-5-HT uptake preincubated for 30 mins followed addition of [3H]-5HT and compound for 10 mins by micro-scintillation counter; how it was run: as §1
Chain of Sodium-dependent serotonin transporter (Homo sapiens, UniProt P31645, W103A) (P31645 whole entry W103A): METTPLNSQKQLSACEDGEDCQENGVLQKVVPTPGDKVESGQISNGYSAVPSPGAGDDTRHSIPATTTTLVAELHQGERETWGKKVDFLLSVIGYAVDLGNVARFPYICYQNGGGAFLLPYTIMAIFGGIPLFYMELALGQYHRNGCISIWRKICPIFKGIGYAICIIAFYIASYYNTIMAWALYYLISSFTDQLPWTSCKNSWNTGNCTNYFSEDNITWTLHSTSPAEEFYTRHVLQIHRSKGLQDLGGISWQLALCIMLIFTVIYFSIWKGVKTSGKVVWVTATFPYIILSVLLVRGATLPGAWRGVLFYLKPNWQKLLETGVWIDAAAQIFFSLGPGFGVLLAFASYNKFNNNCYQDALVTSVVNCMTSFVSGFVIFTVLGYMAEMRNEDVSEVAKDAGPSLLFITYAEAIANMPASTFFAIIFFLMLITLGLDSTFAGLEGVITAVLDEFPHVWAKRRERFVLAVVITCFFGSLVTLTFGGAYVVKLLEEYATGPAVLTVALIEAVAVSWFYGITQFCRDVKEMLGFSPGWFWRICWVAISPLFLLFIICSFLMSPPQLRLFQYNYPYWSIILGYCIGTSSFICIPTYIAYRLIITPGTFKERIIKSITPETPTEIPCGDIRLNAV

[3] = target: Sodium-dependent serotonin transporter (Homo sapiens, UniProt P31645, I179C); assay: Inhibition of human SERT I179C mutant expressed in HEK293 MSR cells assessed as [3H]-5-HT uptake preincubated for 30 mins followed addition of [3H]-5HT and compound for 10 mins by micro-scintillation counter; how it was run: as §1
Chain of Sodium-dependent serotonin transporter (Homo sapiens, UniProt P31645, I179C) (P31645 whole entry I179C): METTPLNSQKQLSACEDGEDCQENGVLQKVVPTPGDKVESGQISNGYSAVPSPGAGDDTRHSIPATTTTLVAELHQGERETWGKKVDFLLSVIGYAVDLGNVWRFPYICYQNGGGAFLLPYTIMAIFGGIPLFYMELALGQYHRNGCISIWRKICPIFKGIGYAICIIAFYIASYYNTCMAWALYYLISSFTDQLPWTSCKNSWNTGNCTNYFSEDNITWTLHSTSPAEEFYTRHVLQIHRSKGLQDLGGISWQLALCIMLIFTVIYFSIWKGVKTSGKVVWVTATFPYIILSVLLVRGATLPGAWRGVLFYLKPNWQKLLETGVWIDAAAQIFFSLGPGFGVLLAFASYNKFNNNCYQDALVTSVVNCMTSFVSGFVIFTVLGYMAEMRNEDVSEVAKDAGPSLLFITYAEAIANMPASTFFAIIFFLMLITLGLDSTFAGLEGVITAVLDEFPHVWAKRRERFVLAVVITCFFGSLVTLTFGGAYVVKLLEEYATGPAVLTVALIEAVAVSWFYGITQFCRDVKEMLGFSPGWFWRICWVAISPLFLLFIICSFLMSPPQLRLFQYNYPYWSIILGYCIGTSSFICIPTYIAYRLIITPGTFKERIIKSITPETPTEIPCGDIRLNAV

[4] = target: Sodium-dependent serotonin transporter (Homo sapiens, UniProt P31645, I172M); assay: Inhibition of human SERT I172M mutant expressed in HEK293 MSR cells assessed as [3H]-5-HT uptake preincubated for 30 mins followed addition of [3H]-5HT and compound for 10 mins by micro-scintillation counter; how it was run: as §1
Chain of Sodium-dependent serotonin transporter (Homo sapiens, UniProt P31645, I172M) (P31645 whole entry I172M): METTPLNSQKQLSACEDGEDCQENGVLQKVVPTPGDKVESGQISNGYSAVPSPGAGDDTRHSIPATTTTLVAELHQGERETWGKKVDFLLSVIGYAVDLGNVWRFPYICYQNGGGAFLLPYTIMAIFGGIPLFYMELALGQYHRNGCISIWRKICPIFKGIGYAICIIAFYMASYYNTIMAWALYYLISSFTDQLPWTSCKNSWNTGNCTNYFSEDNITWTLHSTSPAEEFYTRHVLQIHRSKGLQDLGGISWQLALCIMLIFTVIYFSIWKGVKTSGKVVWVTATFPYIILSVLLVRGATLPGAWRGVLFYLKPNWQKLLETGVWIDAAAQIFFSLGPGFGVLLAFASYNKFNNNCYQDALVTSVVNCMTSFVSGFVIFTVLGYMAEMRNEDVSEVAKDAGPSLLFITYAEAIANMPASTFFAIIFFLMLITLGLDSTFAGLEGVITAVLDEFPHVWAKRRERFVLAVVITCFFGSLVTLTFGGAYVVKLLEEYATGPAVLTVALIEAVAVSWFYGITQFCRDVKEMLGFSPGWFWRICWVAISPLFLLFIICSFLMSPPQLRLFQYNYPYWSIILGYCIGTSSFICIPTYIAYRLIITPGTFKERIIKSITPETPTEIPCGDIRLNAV

SMILES	Ki [1] [nM]	IC50 [2] [nM]	Ki [3] [nM]	Ki [4] [nM]
CN(C)CCCN1c2ccccc2CCc2ccc(C#CCOCc3cccc4ccccc34)cc21	590	340	280	5400
CN(C)CCCN1c2ccccc2CCc2ccc(C#CCOCCCOc3cccc4ccccc34)cc21	3500	940	1200	27000
CN(C)CCCN1c2ccccc2CCc2ccc(CCCOCCCN3c4ccccc4CCc4ccccc43)cc21	6300	270	330	15000
CN(C)CCCN1c2ccccc2CCc2ccc(C#CCOCCOCCSc3cccc4ccccc34)cc21	2000	560	500	19000
CN(C)CCCN1c2ccccc2CCc2ccc(CCCOCCCOc3cccc4ccccc34)cc21	1200	600	620	9400
CN(C)CCCN1c2ccccc2CCc2ccc(C#CCOCCOc3cccc4ccccc34)cc21	3500	4800	1800	8000
CN(C)CCCN1c2ccccc2CCc2ccc(CCCOCCOCCc3cccc4ccccc34)cc21	1000	280	360	6700
CN(C)CCCN1c2ccccc2CCc2ccc(C#CCOCCCOCCCN3c4ccccc4CCc4ccccc43)cc21	11000	4100	2800	10000
CN(C)CCCN1c2ccccc2CCc2ccc(C#CCO)cc21	150	60	35	2600
CN(C)CCCN1c2ccccc2CCc2ccc(C#CCOCCCN3c4ccccc4CCc4ccccc43)cc21	13000	1600	1600	16000
CN(C)CCCN1c2ccccc2CCc2ccc(CCCOCCOc3cccc4ccccc34)cc21	600	280	270	2700
CN(C)CCCN1c2ccccc2CCc2ccc(C#CCOCCOCCOc3cccc4ccccc34)cc21	6500	420	450	6400
CN(C)CCCN1c2ccccc2CCc2ccc(C#CCOCCOCCc3cccc4ccccc34)cc21	1100	300	540	5200
CN(C)CCCN1c2ccccc2CCc2ccc(CCCOCc3cccc4ccccc34)cc21	620	610	290	5000
CN(C)CCCN1c2ccccc2CCc2ccc(CCCOCCCOCCCN3c4ccccc4CCc4ccccc43)cc21	5900	840	640	11000
CN(C)CCCN1c2ccccc2CCc2ccc(C#CCOCCOc3ccc4ccccc4c3)cc21	1500	440	640	2000
C#Cc1ccc2c(c1)N(CCCN(C)C)c1ccccc1CC2	220	40	27	2400
